# Laboratory results from ChEMBL document CHEMBL1212774, “In vitro activity of fosfomycin against blaKPC-containing Klebsiella pneumoniae isolates, including those nonsusceptible to tigecycline and/or colistin” (2010).
# Assays:
# Format in all cases: functional
# Klebsiella pneumoniae [1] = assay: Antimicrobial activity against Klebsiella pneumoniae isolate KpKPC expressing multidrug-resistant blaKPC gene assessed as susceptible isolates by disk diffusion method
# Outline: (§1)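 Fosfomycin disk diffusion with inhibition zone diameters read in mm and interpreted as susceptible, intermediate or resistant. E. coli ATCC 25922 and P. aeruginosa ATCC 27853 run as controls.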
# Klebsiella pneumoniae [2] = assay: Antimicrobial activity against Klebsiella pneumoniae isolate KpKPC expressing multidrug-resistant blaKPC gene assessed as susceptible isolates by Etest
# Outline: (§2)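 Etest of fosfomycin MICs, with MICs rounded up to the next doubling concentration (e.g., 48 to 64 μg/ml). E. coli ATCC 25922 and P. aeruginosa ATCC 27853 included as controls. Isolates categorised as susceptible or resistant.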
# Klebsiella pneumoniae [3] = assay: Antimicrobial activity against Klebsiella pneumoniae isolate KpKPC expressing multidrug-resistant blaKPC gene assessed as resistant isolates by Etest; outline: as §2
# Klebsiella pneumoniae [4] = assay: Antimicrobial activity against Klebsiella pneumoniae isolate KpKPC expressing multidrug-resistant blaKPC gene assessed as resistant isolates by disk diffusion method; outline: as §1
structure (smiles),measurement,setting,value
C[C@@H]1O[C@@H]1P(=O)(O)O [FOSFOMYCIN],Activity,Klebsiella pneumoniae [1],63.2%
same,Activity,Klebsiella pneumoniae [2],61.8%
same,Activity,Klebsiella pneumoniae [3],14.7%
same,Activity,Klebsiella pneumoniae [4],2.9%
